Compound activity as filed in PubChem.
CYP2C19 activ: activators of human cytochrome P450 2C19. recombinant CYP2C19, luciferin-H EGE luminescence; stronger effect = higher value; 0 = fully inhibited enzyme, 1 = untreated enzyme. activation factor at 5 µM. 96,000 tested, under 10 active. AID 1025;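 active = activation factor of at least 2 at 5 µM in the primary screen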;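 note: 0 = wells with 2.5 mM tranylcypromine and 1 = vehicle-only wells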
Target sequence (P33261 whole entry, looked up): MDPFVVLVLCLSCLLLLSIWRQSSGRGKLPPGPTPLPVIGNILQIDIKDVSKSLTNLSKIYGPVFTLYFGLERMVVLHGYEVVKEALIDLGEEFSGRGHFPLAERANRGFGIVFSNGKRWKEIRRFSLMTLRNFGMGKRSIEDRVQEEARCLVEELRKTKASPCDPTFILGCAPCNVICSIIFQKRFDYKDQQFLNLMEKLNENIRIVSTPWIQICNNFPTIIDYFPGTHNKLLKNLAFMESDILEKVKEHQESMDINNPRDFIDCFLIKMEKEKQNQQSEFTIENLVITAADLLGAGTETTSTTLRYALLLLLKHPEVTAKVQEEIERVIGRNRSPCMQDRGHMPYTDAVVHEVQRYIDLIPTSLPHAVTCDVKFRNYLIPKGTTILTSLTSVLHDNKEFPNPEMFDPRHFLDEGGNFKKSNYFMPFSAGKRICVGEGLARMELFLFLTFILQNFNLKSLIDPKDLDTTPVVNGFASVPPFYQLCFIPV
Ecoli tolC: blocks growth of E. coli BW25113 tolC mutant. OD615. growth inhibition, % at 10 µM (by protocol). 65,000 tested, 2.2% active;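 active = growth inhibition at or above a cutoff equal to the mean over every tested compound plus 3 SD, cut at about 60% in these data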;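 note: growth measured after 20 h incubation at 37 °C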
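Doses: one dose of 10 µM final / Material: E. coli BW25113 ΔtolC::kan, tolC deletion mutant strain / Buffer or medium: LB with kanamycin 50 µg/mL / Evaluation: percent growth inhibition / Detection: optical density read at 615 nm / Incubation: 37 °C, 20 h exposure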
Ecoli WT expand: E. coli BW25113 growth inhibition, expanded screen; AID 710; OD600 absorbance; 98,000 tested, 0.15% active; growth inhibition, % at 100 µM;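 active = growth inhibition above about 50% at one test dose, limit read from the data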;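 note: growth measured after 20 h incubation at 37 °C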
CYP2C9 inh: blocks human cytochrome P450 2C9. P11712. inhibition, % at 5 µM. 96,000 tested, 20% active. CYP2C9 Supersomes, luciferin-H conversion, luminescence;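 active = blocking of liver enzyme CYP2C9 beyond about 50% at 5 µM, limit read from the data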
CYP2C9 act: CYP2C9 (human) activation | activation factor at 5 µM | 96,000 tested, 1.4% active | AID 1024 | recombinant CYP2C9, luciferin-H conversion, luminescence; stronger effect = higher value; factor 1 = untreated enzyme, 0 = blocked;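 active = activation factor of 2 or more for CYP2C9 at a 5 µM dose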;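 note: 0 = sulfaphenazole-blocked wells and 1 = vehicle-only wells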
CYP2C19 inhib: inhibitors of human CYP2C19; inhibition, % at 5 µM; P33261; AID 778; CYP2C19 Supersomes, luciferin-H EGE luminescence, 30 min; 96,000 tested, 21% active;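 active = CYP2C19 inhibition above a set limit at 5 µM in the primary screen, cut at about 50% in these data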;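 note: plate controls were negative control wells for no effect and 2.5 mM tranylcypromine positive control for full effect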
An asterisk follows results filed as active; . = not tested or not shown. Most compounds without a hit are left out; they make up all but 29% or so of the library.

SMILES	CYP2C19 activ	Ecoli tolC	Ecoli WT expand	CYP2C9 inh	CYP2C9 act	CYP2C19 inhib
CCCCn1c(=O)[nH]c2ccccc21	0.7	2	6	1	1	29
COc1ccccc1N1CCN(c2nc(C)nc3c2oc2ccccc23)CC1	0.7	97*	-3	26	0.7	32
CCOC(=O)c1[nH]nc(-c2cc(CC)c(O)cc2O)c1-c1cscn1	0.6	.	-2	34	0.7	42
CCOC(=O)c1cnc(SCc2ccc(C(C)(C)C)cc2)nc1N	1.1	.	-2	70*	0.3	-6
O=[N+]([O-])c1cccnc1N1CCC(c2cc(-c3ccc(Cl)cc3)n[nH]2)CC1	0.8	.	-7	40	0.6	20
O=C(NCc1ccncc1)c1cccc(F)c1	0.8	-12	9	18	0.8	18
CCS(=O)(=O)Nc1cccc(C2=NN(S(=O)(=O)c3ccccc3)C(c3cccs3)C2)c1 (stereo not drawn)	0.5	.	-8	67*	0.3	50*
Cc1ccc(OCCCC(=O)Nc2ccc(N3CCOCC3)cc2)c(C)c1	1.1	-3	-2	-3	1	-5
O=C(CSc1ncn[nH]1)c1ccccc1	0.7	-17	0	40	0.6	28
O=C(C1CCCN(S(=O)(=O)c2cccs2)C1)N1CCc2ccccc2C1 (stereo not drawn)	0.6	17	-6	40	0.6	39
Cc1cc(C(=O)COc2cccc(-n3cnnn3)c2)c(C)n1-c1ccccc1	0.1	23	-12	22	0.8	86*
Cc1ccc(C2CC(=O)c3cnc(N4CCN(c5ccccc5)CC4)nc3C2)cc1 (stereo not drawn)	0.6	.	-1	54*	0.5	43
CC(NC(=O)C1CCN(c2nnc(-n3cccc3)s2)CC1)C12CC3CC(CC(C3)C1)C2 (stereo not drawn)	0.9	30	2	9	0.9	14
CCCC(=O)N(c1ccc2oc(=O)sc2c1)S(=O)(=O)c1cccs1	0	9	7	71*	0.3	99*
CCC1CCCCN1C(=O)CSc1nc2ccsc2c(=O)n1Cc1ccccc1 (stereo not drawn)	0.5	.	-18	70*	0.3	50*
COc1ccc(S(=O)(=O)N(CC(=O)N/N=C/c2cccs2)c2cc(C)cc(C)c2)cc1OC	0.5	.	-11	60*	0.4	53*
COc1cccc(CNC(=O)Cc2c(C(=O)O)[nH]c3ccccc23)c1	1	.	3	52*	0.5	0
O=C(CN1CCN(c2ccccc2)CC1)Nc1ccc(Oc2ccccc2)cc1	1	.	-21	17	0.8	1
Cc1cccc(-n2c(Cc3cc(=O)[nH]c(=O)[nH]3)nnc2SCC(=O)NCC2CCCO2)c1 (stereo not drawn)	1.1	-13	3	-6	1.1	-7
O=C(Nc1ccccc1C(F)(F)F)N1CCN(c2ccc3nnc(-c4ccc(F)cc4)n3n2)CC1	0.8	12	0	65*	0.3	23
COc1ccc(Cc2nnc(NC(=O)c3ccco3)s2)cc1	0.6	.	-21	65*	0.3	37
COc1ccc(CNCc2cc3c(C(C)(C)C)nn(-c4ccccc4)c3[nH]c2=O)cc1	0.6	.	0	59*	0.4	41
COc1cc(CNCCc2ccc(F)cc2)ccc1OCc1ccc(Cl)nc1	0.5	.	28	26	0.7	45
COc1ccc(OC)c(CNCCNC(=O)c2ccco2)c1	0.3	.	5	13	0.9	73*
CC(=O)C1=C(C)NC(SCC(=O)c2ccccc2)=C(C#N)C1CC(C)C (stereo not drawn)	0.6	-4	-3	59*	0.4	42
SMILES	CYP2C19 activ	Ecoli tolC	Ecoli WT expand	CYP2C9 inh	CYP2C9 act	CYP2C19 inhib
CCc1cc(C(=O)NNC(=S)NCC2CCCO2)cs1 (stereo not drawn)	0.7	.	-2	-40	1.4	33
O=C(Nc1cccn(Cc2ccccc2)c1=O)NC1CCCCC1	0.7	.	-4	31	0.7	32
CCSC1=C(C#N)C(c2cccs2)C(C(=O)OC)=C(C)N1 (stereo not drawn)	0.1	5	15	91*	0.1	88*
Cc1ccc2cc(CN(CCCO)S(=O)(=O)c3cccc4nsnc34)c(=O)[nH]c2c1C	0.6	5	-6	100*	0	42
O=C(O)C1CC(O)CN1C(=O)c1ccco1 (stereo not drawn)	1	.	-1	-20	1.2	-2
O=C(Nc1ccccc1N1CCCC1)c1cc2ccccc2o1	0.8	38	-2	13	0.9	16
CCOC(=O)c1[nH]c(=O)[nH]c1CSc1ccccn1	1.1	-23	-6	-28	1.3	-9
CCC(c1nnnn1Cc1ccco1)N(CCc1ccccc1)Cc1cc2cc(C)ccc2[nH]c1=O (stereo not drawn)	0.6	51	.	48	0.5	42
Cc1[nH]c(=O)[nH]c(=O)c1S(=O)(=O)Nc1ccc(Oc2ccccc2)cc1	0.1	42	7	96*	0	92*
Cc1cc(C)nc(NC(=O)CSc2nnnn2-c2ccccc2)n1	0.5	7	5	-45	1.5	52*
Cc1nc(CC(=O)O)c(-c2ccccc2)s1	1	-10	-8	4	1	-3
COc1ccc(-c2c3c(=O)n(C)c(=O)n(C)c3cn2C2CCCCC2)cc1	0.3	43	-5	77*	0.2	70*
COc1cc(OC)nc(NC(=O)NS(=O)(=O)c2ccc(OC(F)(F)F)cc2)n1	0.9	-18	13	8	0.9	8
COc1ccc(OC)c2[nH]c(=O)c(CCNC(=O)c3cc4ccccc4o3)cc12	0.4	15	-8	36	0.6	63*
CC1CCCN(S(=O)(=O)c2ccc(NC(=O)c3cccc(-n4cnnn4)c3)cc2)C1 (stereo not drawn)	0.8	73*	-10	31	0.7	18
c1ccc(Cc2nnc3sc(-c4cccnc4)nn23)cc1	0	1	3	64*	0.4	98*
Nc1cc(C(=O)OCC(=O)N2CCCC2)ccc1Cl	0.8	-11	5	41	0.6	18
Cc1onc(-c2ccccc2Cl)c1C(=O)OCC(=O)N1CCCc2ccccc21	0.1	27	-16	96*	0	94*
COC(=O)c1ccc(Cl)c(NC(=O)NC23CC4CC(CC(C4)C2)C3)c1	0.3	.	-13	82*	0.2	68*
COc1ccc(S(=O)(=O)n2nc(OC(=O)c3ccc(C)cc3)cc2N)cc1	1	-8	-2	81*	0.2	1
CC(Sc1nnnn1-c1ccccc1)C(=O)Nc1ccc(Cl)cn1 (stereo not drawn)	0.1	12	-7	80*	0.2	87*
CCOC(=O)c1sc(NC(=O)CSc2nnnn2-c2ccccc2)nc1C	0.9	15	0	30	0.7	13
Cc1nn(-c2ccccc2)c(C)c1/C=N\NS(=O)(=O)c1ccc(Cl)cc1	0	.	8	99*	0	98*
